Screening data deposited in PubChem by several laboratories.
ANO1 block: inhibitors of mouse TMEM16A calcium-activated chloride channel. Q8BHY3. HEK293 TMEM16A/YFP iodide influx fluorescence, ionomycin. normalized B-score (activity score, 25-100; higher = stronger inhibition) at 10 µM. hit rate 1.2% among 310,000;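 active = ratio plate-corrected score three or more library SD toward inhibition, starting fluorescence score within five deviations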;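 note: score derived from kinetic fluorescence span divided by baseline fluorescence per well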
CHT PAM: allosteric activators of human choline transporter CHT; Q9GZV3; CHT-expressing cells, membrane potential dye, choline EC20; active compounds read high; LV-AA mutant CHT in HEK293 cells; B-score at 10 µM; hit rate 0.49% among 310,000; AID 488977;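 active = initial fluorescence not abnormally high and integrated response B-score, plate-corrected, over 3 SD above library mean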
IMP-1 inh-1: inhibitors of Pseudomonas aeruginosa IMP-1 metallo-beta-lactamase; purified IMP-1, nitrocefin hydrolysis, epi-absorbance fluorescence; inhibition, % at 5.6 µM; hit rate 0.45% among 290,000; AID 1556;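 active = inhibition above the mean plus 3 SD of all compounds in the same screening run, cut at about 4.5% in these data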
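System: purified recombinant IMP-1 beta-lactamase. Medium: Zinc- and detergent-supplemented HEPES buffer, pH 7.1. Compound: one 5.6 µM dose […]. Schedule: 15 min preincubation plus 25 min reaction at 25 °C. Technique: Epi-absorbance fluorescence, 480 nm excitation, 530 nm emission.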
CHT block: inhibitors of human choline transporter CHT; Q9GZV3; CHT-expressing cells, membrane potential dye, choline response; active compounds read low; B-score at 10 µM; hit rate 0.86% among 310,000; AID 488975;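 active = B-score over 3 SD under the library average, and starting fluorescence ratio not unusually high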;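 note: choline stimulus applied at its EC90 after an EC20 pre-addition; B-score computed on integrated fluorescence ratio after choline addition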
TMEM16A act: mouse TMEM16A channel activation, primary screen. B-score at 10 µM. AID 623877. HEK293 TMEM16A/YFP-H148Q/I152L, iodide quench fluorescence; active compounds read low. Q8BHY3. hit rate 0.3% among 340,000;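 active = fluorescence-ratio B-score plate-corrected deviation score at least 3 library SD below zero, with starting fluorescence score within 5 deviations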;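 note: channel opened by trigger with iodide after compound preincubation; score built on the fluorescence ratio of max minus min over baseline; more negative score means more quench and so TMEM16A activation or potentiation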
VIM-2 inh: blocks Pseudomonas aeruginosa VIM-2 metallo-beta-lactamase | purified VIM-2, nitrocefin hydrolysis, epi-absorbance fluorescence | inhibition, % at 5.6 µM | hit rate 0.89% among 290,000;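 active = inhibition above the mean of all tested compounds plus 3 SD, cutoff set per screening run, cut at about 7.5% in these data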;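 note: red hydrolysis product quenches plate fluorescence so inhibitors raise well fluorescence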
IMP-1 inh-2: IMP-1 inhibition, counter-screen for VIM-2 inhibitors. shares compounds with VIM-2 inh. purified IMP-1, nitrocefin hydrolysis, epi-absorbance fluorescence. inhibition, % at 5.6 µM. 1,300 tested, under 10 active. AID 1856; call rule not given here
VIM-2 FRET inh: counter-screen for VIM-2 inhibitors: epi-absorbance artifacts via FRET. shares compounds with VIM-2 inh. purified VIM-2, CCF2 FRET substrate hydrolysis. inhibition, % at 5.6 µM. hit rate 23% among 1,300. AID 1857;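 active = inhibition above the mean of all tested compounds plus 3 SD, cut at about 19% in these data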
TEM-1 counter: blocks E. coli TEM-1 beta-lactamase in VIM-2 selectivity screen | shares compounds with VIM-2 inh | Purified TEM-1, nitrocefin hydrolysis, epi-absorbance fluorescence | inhibition, % at 5.6 µM | hit rate 3% among 1,300 | AID 1866;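 active = inhibition above that campaign's mean inhibition plus 3 SD, cut at about 0.46% in these data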
Target sequence (P62593 whole entry, looked up): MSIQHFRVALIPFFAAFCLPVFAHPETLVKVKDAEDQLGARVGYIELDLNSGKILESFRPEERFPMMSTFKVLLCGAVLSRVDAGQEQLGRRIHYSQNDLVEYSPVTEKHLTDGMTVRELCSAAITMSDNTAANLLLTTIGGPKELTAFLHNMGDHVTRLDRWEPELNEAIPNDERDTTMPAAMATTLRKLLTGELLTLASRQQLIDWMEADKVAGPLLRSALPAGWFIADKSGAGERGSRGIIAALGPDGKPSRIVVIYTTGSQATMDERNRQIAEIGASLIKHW
VIM-2 inh conf: confirmation of P. aeruginosa VIM-2 metallo-beta-lactamase inhibitors; hit rate 96% among 1,300; AID 2187; inhibition, % at 5.6 µM; purified VIM-2, nitrocefin hydrolysis, epi-absorbance; shares compounds with VIM-2 inh;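 active = inhibition of the VIM-2 beta-lactamase enzyme above about 11% from the earlier first-round screen, limit read from the data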
Each line names hits and unclear results; the compound was inactive in the other large screens (follow-up assays come after a bar, where shown). Only some compounds are listed: those with a hit (about 3.4% of all), similar ones and a draw of the others.

Cc1cc(OCC(=O)Nc2cc(C(C)(C)C)on2)ccc1[N+](=O)[O-]	none
Fc1cccc(CSc2nc3ncccc3[nH]2)c1	none
C=C(C)CNC(=S)N/N=C(\C)c1ccc(-n2ccnc2)cc1	VIM-2 inh 79 | IMP-1 inh-2 inactive | VIM-2 FRET inh inactive | TEM-1 counter inactive | VIM-2 inh conf 88
O=[N+]([O-])c1ccccc1S(=O)(=O)Nc1cccnc1	none
OCCCc1n[nH]c(=S)n1-c1ccccc1	VIM-2 inh 23 | IMP-1 inh-2 inactive | VIM-2 FRET inh 38 | TEM-1 counter inactive | VIM-2 inh conf 27
COC(=O)Cn1c2c(c3cc(C)ccc31)CCCC2	none (no result: IMP-1 inh-1, VIM-2 inh)
CCc1ccc2nc(N=C(N)N)nc(C)c2c1	none
CCc1ccc(CNC(=O)c2ccc(OC3CCN(C(=O)COC)CC3)cc2)nc1	none
CCN1CCN(c2ccc(NC(=O)c3ccc(Br)o3)cc2)CC1	VIM-2 inh 15 (no result: ANO1 block, CHT PAM, CHT block) | IMP-1 inh-2 inactive | VIM-2 FRET inh inactive | TEM-1 counter inactive | VIM-2 inh conf 24
COc1ccc(CCNC(=O)Cn2nnc(-c3cccc(OC)c3OC)n2)cc1OC	none
CCOc1ccc(N(CC(=O)Nc2ccc(OC)cc2OC)S(=O)(=O)c2c(C)[nH]c(=O)[nH]c2=O)cc1	none
CS(=O)(=O)N1CCN(c2ccc(NC(=O)c3cc4ccccc4o3)cc2)CC1	none
N#Cc1nc(-c2ccco2)oc1NCCCn1ccnc1	VIM-2 inh 26 | IMP-1 inh-2 inactive | VIM-2 FRET inh inactive | TEM-1 counter inactive | VIM-2 inh conf 44
CN1CCN(c2ccc(NC(=O)c3cc4ccccc4o3)cc2)CC1	VIM-2 inh 40 | IMP-1 inh-2 inactive | VIM-2 FRET inh inactive | TEM-1 counter inactive | VIM-2 inh conf 55
Cc1cc(C)c2c(n1)nn1c(NCCCN(C)C)cc(C)nc21	CHT PAM 8.1, VIM-2 inh 19 | IMP-1 inh-2 inactive | VIM-2 FRET inh inactive | TEM-1 counter inactive | VIM-2 inh conf 31
COc1cccc(-c2coc3c(C)c4oc(=O)c(CC(=O)O)c(C)c4cc23)c1	VIM-2 inh 16 | IMP-1 inh-2 inactive | VIM-2 FRET inh inactive | TEM-1 counter inactive | VIM-2 inh conf 30
CC1CC(C)CN(CCCNS(=O)(=O)c2ccc3c(c2)CCN3C(=O)C2CC2)C1 (stereo unspecified)	VIM-2 inh 12 | IMP-1 inh-2 inactive | VIM-2 FRET inh inactive | TEM-1 counter inactive | VIM-2 inh conf 8.9
COc1ccc(-c2coc3c(C)c4oc(=O)c(CC(=O)O)c(C)c4cc23)cc1	VIM-2 inh 16 (no result: ANO1 block, CHT PAM, CHT block) | IMP-1 inh-2 inactive | VIM-2 FRET inh inactive | TEM-1 counter inactive | VIM-2 inh conf 22
Cc1oc2c(C)c3oc(=O)c(CCC(=O)NCCN4CCOCC4)c(C)c3cc2c1C	none
COc1cc(C(=O)OCCCN(C)C)cc(OC)c1OC	none
c1ccc2nc3c(nc2c1)c1ccccc1n3CCN1CCOCC1	VIM-2 inh 12 | IMP-1 inh-2 inactive | VIM-2 FRET inh inactive | TEM-1 counter inactive | VIM-2 inh conf 18
CN(CC(=O)Nc1ccccc1Cl)C(=O)COC(=O)c1cnccn1	none
O=C(O)c1cccc2c1C(=O)c1ccccc1C2=O	none
O=C(O)c1cccc(NC(=S)N/N=C/c2cccc(O)c2)c1	VIM-2 inh 32 | IMP-1 inh-2 inactive | VIM-2 FRET inh 28 | TEM-1 counter inactive | VIM-2 inh conf 16
CC(=O)c1c(C)n(-c2ccc(Cl)cc2)c2ccc(O)cc12	VIM-2 inh 14 | IMP-1 inh-2 inactive | VIM-2 FRET inh 24 | TEM-1 counter inactive | VIM-2 inh conf 16
COc1cccc(/C=C2/Sc3ccc(C(=O)NCCCN4CCCC4)cc3NC2=O)c1	VIM-2 inh 16 | IMP-1 inh-2 inactive | VIM-2 FRET inh 43 | TEM-1 counter inactive | VIM-2 inh conf 28
COc1ccc(OCC(=O)NC(=S)Nc2ccc3c4c(cccc24)CC3)cc1	none
CC(Oc1cc2oc(=O)c3c(c2cc1Cl)CCC3)C(=O)NCc1ccncc1 (stereo unspecified)	VIM-2 inh 16 | IMP-1 inh-2 inactive | VIM-2 FRET inh inactive | TEM-1 counter inactive | VIM-2 inh conf 22
COc1ccccc1-c1cc(C(=O)N2CCN(c3ccccc3)CC2)no1	none
Cc1cc2nc(N=C(N)N)nc(C)c2cc1C	VIM-2 inh 17 (no result: ANO1 block, CHT PAM, CHT block) | IMP-1 inh-2 inactive | VIM-2 FRET inh inactive | TEM-1 counter inactive | VIM-2 inh conf 26
Cc1ccc(-c2nc3ncccn3c2NC2CCCC2)o1	none
COc1ccc(C(=O)NCCCn2ccnc2)cc1	none
CC(Oc1cc2oc(=O)c3c(c2cc1Cl)CCC3)C(=O)NCCCn1ccnc1 (stereo unspecified)	VIM-2 inh 28 | IMP-1 inh-2 inactive | VIM-2 FRET inh inactive | TEM-1 counter 2.3 | VIM-2 inh conf 40
O=C(NCCc1ccc(Cl)cc1)C1CCN(c2ncccn2)CC1	none
Cc1cccc2c(N=O)c(O)[nH]c12	none
O=C(O)c1cccc(NC(=S)N/N=C/c2ccccc2OCc2ccc(Br)cc2)c1	ANO1 block 25, VIM-2 inh 73 | IMP-1 inh-2 inactive | VIM-2 FRET inh 67 | TEM-1 counter inactive | VIM-2 inh conf 35
COc1cc(OC)c(C(=O)COc2ncnc3ccccc23)c(OC)c1	none
COc1ccc(-c2cc3c(=O)n(CC(=O)N4CCN(C)CC4)ncn3n2)cc1	VIM-2 inh 17 | IMP-1 inh-2 inactive | VIM-2 FRET inh inactive | TEM-1 counter inactive | VIM-2 inh conf 31
COc1ccc2c(c1)[nH]c1c(=O)n(CCCn3ccnc3)cnc12	VIM-2 inh 14 | IMP-1 inh-2 inactive | VIM-2 FRET inh inactive | TEM-1 counter inactive | VIM-2 inh conf 38
Cc1ncc2c(n1)NC(=O)NC2	none (no result: ANO1 block, CHT PAM, IMP-1 inh-1, CHT block, VIM-2 inh)
